Sampled rows, rich in hits. Any-hit rate of the full collection: about 4.1%.
KCNK9 block: inhibitors of human KCNK9 two-pore domain potassium channel; B-score at 10 µM; HEK293 KCNK9, FluxOR thallium flux fluorescence; active compounds read low; Q9NPC2; 1.2% of 310,000 active;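 active = ratio B-score over 3 SD below the library mean, with starting fluorescence within 5 SD of its mean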;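 note: negative B-score means less thallium flux so channel inhibition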
KCC2 mod: modulates chloride dependent transport by human KCC2; Q9H2X9; KCC2 cells, thallium flux FluoZin-2 fluorescence; B-score of Tl+ flux slope (higher = more flux/activation; lower = inhibition) at 10 µM; 2.2% of 190,000 active; AID 1456;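 active = thallium flux slope and its plate-corrected score both differing from the plate sample mean at a set confidence after two filtering rounds, in either direction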;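 note: slope of fluorescence scaled to starting intensity during 10 to 20 s after thallium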
KCNK3 block: human KCNK3 channel inhibition, primary screen | CHO-KCNK3 thallium flux, FluxOR fluorescence; active compounds read low | 0.84% of 340,000 active | O14649 | B-score at 10 µM;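 active = B-score under library mean minus 4 SD, starting fluorescence ratio at most library mean plus 5 SD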;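 note: more negative B-score means stronger inhibition of thallium flux through KCNK3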
KCNQ1 block: inhibitors of human KCNQ1 potassium channel. 1.3% of 310,000 active. B-score at 10 µM. CHO-K1 KCNQ1, FluxOR thallium flux fluorescence; active compounds read high. P51787;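 active = compounds whose thallium flux B-score, printed positive for inhibition, exceeds three library SD while starting fluorescence stays within three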;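 note: channel opened by potassium depolarization with thallium stimulus after 20 min compound exposure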
hERG protect: compounds protecting human hERG from proarrhythmic drug block | CHO-hERG, FluxOR thallium flux, dofetilide IC70 present | AID 1511 | activation (rescue from dofetilide block), less the hit threshold, % at 10 µM | 0.51% of 310,000 active | Q12809;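 active = activation above the mean of controls blocked by dofetilide plus 5 SD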;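 note: thallium influx through hERG after potassium depolarization seen as dye fluorescence rise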
KCNQ1 act: potentiators or activators of human KCNQ1 potassium channel. P51787. CHO-K1 KCNQ1, thallium flux FluxOR fluorescence; active compounds read high. B-score at 10 µM. 0.35% of 310,000 active;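 active = fluorescence ratio B-score, a plate-corrected score, at least three library SD, with initial intensity B-score within 5 SD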
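Assay system: CHO-K1 cells stably expressing KCNQ1; Medium: assay buffer with matched DMSO; Also added: K+/Tl+ depolarizing stimulus; Dosing: single dose; Timing: dye 90 min, compound 20 min, room temperature; Measured by: kinetic FluxOR thallium fluorescence, 10-s 1-Hz baseline, 110-s post-stimulus read; Read-out: peak-minus-minimum fluorescence over initial fluorescence, negative-control normalized, B-scored.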
KCNK9 block conf: confirmation of human KCNK9 potassium channel inhibitors | AID 492992 | 43% of 4,900 active | shares compounds with KCNK9 block | inhibition, % at 10 µM | HEK293 KCNK9 cells, FluxOR thallium flux fluorescence;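 active = thallium signal inhibited by more than 5 SD of the compound-free buffer control wells, on both duplicate plates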;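 note: 0% = assay buffer control wells without compound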
Kir2-1 spec: tests whether KCNK9 modulators also affect mouse Kir2.1. AID 492993. inhibition, % at 10 µM. Kir2.1 cells, FluxOR thallium flux fluorescence. 4% of 4,900 active. shares compounds with KCNK9 block;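 active = thallium signal drop more than 5 SD beyond the mean of the no-compound control wells, seen in both duplicate plates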;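 note: signal is fluorescence rise after thallium addition divided by baseline fluorescence; plate controls were assay buffer only for no effect and full block by chlorpromazine control for full effect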
HEK293 Tl ctr: second counter-screen for KCNK9 modulators: effect in non-induced cells; shares compounds with KCNK9 block; non-induced KCNK9-HEK293, FluxOR thallium flux; inhibition, % at 10 µM; 40% of 4,900 active; AID 492997;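 active = thallium signal drop beyond 5 SD of the untreated control mean, on both duplicate plates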;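 note: plate controls were buffer only IC0 wells for no effect and SID17386958 at its maximal inhibitory level for full effect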
* = called active by the depositor; i = inactive; x = not tested or not shown.

SMILES	KCNK9 block	KCC2 mod	KCNK3 block	KCNQ1 block	hERG protect	KCNQ1 act	KCNK9 block conf	Kir2-1 spec	HEK293 Tl ctr
CCOc1ccccc1C1N=C(c2ccc(OC)cc2)CC(c2ccccc2O)N1 (centres undefined)	i	-1.5	i	i	-17	i	i	i	i
O=C1Nc2ccccc2N(O)N1c1cc(-c2ccccc2)[nH]n1	i	1.2	i	i	-4	i	x	x	x
Fc1ccccc1N1CCN(Cc2nc(-c3ccccc3)no2)CC1	i	-0.68	i	i	-13	i	i	i	i
Cc1ccc(S(=O)(=O)N(C)c2ccc(OC(C)C(=O)N(C)c3ccccc3)cc2)cc1 (centres undefined)	x	x	i	x	x	x	x	x	x
CC[C@@]1(C(=O)OC)N[C@H](CN(C)S(=O)(=O)c2ccccc2)[C@@H]2C(=O)N(C)C(=O)[C@@H]21	x	x	i	x	x	x	x	x	x
Cc1ccc(S(=O)(=O)/N=C2/NC(=O)/C(=C/c3ccccc3)S2)cc1	i	1.1	i	i	-9	i	i	i	i
CCc1cc(C(c2ccc(OC)c(OC)c2)N2CCOCC2)c(NC(=O)c2ccccc2)s1 (centres undefined)	i	-1.3	i	i	-13	i	i	i	i
COc1cc(N2CCCC2)c(OC)cc1/C=C(/C#N)c1cccc(F)c1	-12*	-0.88	-10*	7*	-20	i	61%*	35%*	50%*
CC(=O)N1CCc2cc(S(=O)(=O)CCC(=O)Nc3cc(C)cc(C)c3)ccc21	i	x	i	i	-9	i	x	x	x
Brc1ccc(CSc2nccn2-c2ccccc2)cc1	i	x	i	i	-8	i	i	i	i
CCOc1ccc(NC(=O)C2CCCN(c3nc(C)cc(C)n3)C2)cc1 (centres undefined)	i	x	i	i	-8	i	x	x	x
COc1cc(/C=C2\C(=N)N3N=C(S(C)(=O)=O)SC3=NC2=O)cc(OC)c1OCCOc1ccccc1C	i	x	i	i	-31	i	i	i	i
CCc1ccccc1NC(=O)c1ccc(NCCc2ccccc2)c([N+](=O)[O-])c1	-8.7*	-1.8	i	i	-7	i	i	i	30%*
CCCN(Cc1nnc(-c2ccccc2Cl)o1)C(=O)COc1ccc(Cl)cc1	x	x	i	x	x	x	x	x	x
O=C(Cn1cnc2c(NCc3ccccc3)ncnc21)NCCCN1CCCC1=O	x	x	i	x	x	x	x	x	x
Cc1cc(/C=C2/C(=O)N(C)C(=S)N2C)c(C)n1C1CC1	i	-0.046	i	i	-7	i	x	x	x
C=CCn1c(SCC(=O)c2c(N)n(C)c(=O)n(C)c2=O)nnc1-c1ccoc1C	x	x	i	x	x	x	x	x	x
O=S(=O)(c1ccccc1)N1CCN(C/C=C/c2ccccc2)CC1	i	x	i	i	-3	i	i	i	i
COCCN=c1scc(-c2cc(OC)ccc2OC)n1/N=C/c1c[nH]c2ccccc12	i	-4.1	i	i	-14	i	i	i	i
O=C(C1CCN(S(=O)(=O)c2ccc(Br)s2)CC1)N1CCc2ccccc21	i	-1.9	i	i	-11	i	i	i	i
N#Cc1ccccc1-c1ccccc1C(=O)N1CCCCC1	-19*	x	i	i	-2	i	i	i	i
CCOc1cc(C(=O)NC(C)CCc2ccccc2)cc(OCC)c1OCC (centres undefined)	i	x	i	i	-4	i	i	i	i
Cn1cccc1C(=O)NC(=O)COC(=O)CCNS(=O)(=O)c1ccc(Cl)cc1	x	x	i	x	x	x	x	x	x

Screening results: PubChem, several laboratories
